Results reported in ChEMBL document CHEMBL3414433, “Discovery and profiling of a selective and efficacious Syk inhibitor” (J Med Chem, 2015).
Active and inactive are the calls of the source. No cut-off for these calls is given here.

Assays:
[1] = Drug uptake in blood of Lewis rat collagen-induced arthritis model at 30 mg/kg, po qd administered on day 15 post immunization measured at 8 hrs on day 18; assay type: ADME, organism-based; parameters: dose 30 mg/kg, route oral; settings: read-out: Drug uptake
Method in brief: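 Collagen-arthritic Lewis rats given 3, 10 or 30 mg/kg p.o. once daily from day 15; blood levels measured on day 18 (third day of treatment) at 4, 8 and 24 h after dosing.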

Canis familiaris [2] = species on record: Canis familiaris; experiment: Hepatotoxicity in dog assessed as bile plugs measured for 4 weeks by GLP study; assay type: toxicity, organism-based, Canis lupus familiaris; settings: in vivo, 672 h
Rattus norvegicus [3] = experiment: In vivo inhibition of Syk in Lewis rat assessed as reduction in FcgR-induced SLP76 phosphorylation in peripheral blood monocytes at 22 mg/kg, po measured after 2 hrs relative to vehicle-treated control; assay type: functional
Method in brief: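 Single oral dose of 22 mg/kg to Lewis rats; blood sampled at 2, 4 and 24 h after dosing for compound level and ex vivo FcγR-induced phospho-SLP76 in peripheral blood monocytes.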

[4] = biological target: T1, Tyrosine-protein kinase ZAP-70 (Homo sapiens, UniProt P43403); experiment: Inhibition of human ZAP70
T1 sequence (P43403 whole entry): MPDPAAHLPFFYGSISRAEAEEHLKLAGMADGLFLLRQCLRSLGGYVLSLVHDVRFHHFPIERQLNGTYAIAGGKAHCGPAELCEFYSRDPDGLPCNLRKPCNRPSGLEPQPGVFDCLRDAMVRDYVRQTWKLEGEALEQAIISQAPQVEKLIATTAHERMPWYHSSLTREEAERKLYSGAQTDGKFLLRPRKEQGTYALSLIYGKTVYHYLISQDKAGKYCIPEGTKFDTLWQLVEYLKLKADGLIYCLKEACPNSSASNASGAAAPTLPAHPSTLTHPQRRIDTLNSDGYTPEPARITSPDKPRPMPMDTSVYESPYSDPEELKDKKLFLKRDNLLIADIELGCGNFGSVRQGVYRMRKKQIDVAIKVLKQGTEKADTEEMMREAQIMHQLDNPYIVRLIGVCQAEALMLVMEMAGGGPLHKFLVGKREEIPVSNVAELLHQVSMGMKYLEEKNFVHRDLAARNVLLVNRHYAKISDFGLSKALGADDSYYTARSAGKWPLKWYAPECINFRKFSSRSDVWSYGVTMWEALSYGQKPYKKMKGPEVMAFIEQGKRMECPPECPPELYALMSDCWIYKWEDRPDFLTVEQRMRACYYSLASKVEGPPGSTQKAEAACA

[5] = Mean residence time in Beagle dog at 0.1 mg/kg, iv and 0.3 mg/kg, po; assay type: ADME, organism-based, Canis lupus familiaris; settings: in vivo
Method in brief: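 Beagle dogs dosed one-in-one. The i.v. dose was 0.1 mg/kg in NMP/PEG200 (3:7), and the p.o. dose was 0.3 mg/kg in MC/water (0.5:99.5). Blood levels were followed after each route.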

[6] = biological target: Tyrosine-protein kinase SYK (Homo sapiens, UniProt P43405)
[7] = Mean residence time in Sprague-Dawley rat at 1 mg/kg, iv and 3 mg/kg, po administered as cassette dosing; assay type: ADME, organism-based; settings: in vivo
Method in brief: (§1)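 Rats were dosed i.v. at 1 mg/kg in NMP/PEG200 (3:7) and p.o. at 3 mg/kg in CMC/water/Tween (0.5:99:0.5). PK parameters were derived from blood concentration–time curves for both routes.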

Rattus norvegicus [8] = experiment: Antiarthritic activity in Lewis rat collagen-induced arthritis model assessed as reduction of joint damage/erosions in hind paw at 3 to 30 mg/kg, po qd administered on day 15 post immunization measured after day 28 by Giemsa/safranin O staining-based assay; assay type: functional, organism-based
Method in brief: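 Female Lewis rats (140−160 g), arthritis induced by porcine collagen immunization (day 0) and boost (day 7); rats with swollen joints randomized, dosed orally once daily from day 15 to day 28. Hind paws taken on day 28, fixed in 10% buffered formalin for 48 h, decalcified over 16 days, paraffin-embedded; 3 μm sections stained with Giemsa and safranin O and scored.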

[9] = Volume of distribution at steady state in Sprague-Dawley rat at 1 mg/kg, iv and 3 mg/kg, po administered as cassette dosing; assay type: ADME, organism-based; settings: in vivo, read-out: Vdss; method in brief: as §1
Canis familiaris [10] = experiment: Dose normalized Cmax in Beagle dog at 0.1 mg/kg, iv and 0.3 mg/kg, po; assay type: ADME, organism-based, Canis lupus familiaris; settings: in vivo
Method in brief: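 One-in-one dosing in Beagle dogs: i.v. 0.1 mg/kg in NMP/PEG200 (3:7); p.o. 0.3 mg/kg in MC/water (0.5:99.5). Exposure values dose normalized.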

[11] = Cytotoxicity against C57BL/6 mouse bone marrow cells assessed as growth inhibition preincubated for 4 days followed by [3H]-thymidine addition measured after 5 hrs by betaplate counting analysis; assay type: cell-based, Bone marrow cell; settings: Mus musculus, C57BL/6, Bone marrow cell
Rattus norvegicus [12] = experiment: Dose normalized AUC in Sprague-Dawley rat at 1 mg/kg, iv administered as cassette dosing; assay type: ADME, organism-based; parameters: dose 1 mg/kg, route intravenous; settings: in vivo
Method in brief: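 Rat PK: i.v. 1 mg/kg in NMP/PEG200 (3:7); p.o. 3 mg/kg in CMC/water/Tween (0.5:99:0.5). Exposure values dose normalized.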

[13] = biological target: T1, Tyrosine-protein kinase ZAP-70; experiment: Competitive binding affinity to human ZAP70

concentration at 8 h [1]: 1.72 µM
IC50 [4]: 0.251 µM
MRT [5]: 8.4 h
IC50 [6]: 0.035 µM
MRT [7]: 8.7 h
Vd [9]: 16.4 L/kg
Cmax/dose (Canis familiaris [10]): 0.139 µM
AUC/dose (Rattus norvegicus [12]): 1459 nM·h
Kd [13]: 0.065 µM
Structure (SMILES): NC(=O)c1nnc(N[C@@H]2CCCC[C@@H]2N)nc1Nc1cccc2cc[nH]c12
Activity (Canis familiaris [2]): Toxic
inhibition in vivo at 22 mg/kg (Rattus norvegicus [3]): 90%
Activity (Rattus norvegicus [8]): Active
IC50 [11]: 9.02 µM
